# Rows were chosen to be rich in hits. Some 2% of all compounds tested hit in one or more screens of this group.
# SUMO1-SIM PPI – modulators of SUMO1 protein-protein interactions, primary screen, biochemical, uHTS; AID 602429, 2012; hit rate 0.33% among 360,000; SUMO1 binding to a labelled peptide, TR-FRET, 1 h; inhibition, % at 20 µM; Small ubiquitin-related modifier 1 (Homo sapiens), P63165; in the data active = inhibition above about 37%
# STEP inh – STEP phosphatase inhibitors, primary screen, biochemical, fluorescence intensity, uHTS. recombinant STEP, OMFP fluorogenic substrate. hit rate 0.25% among 360,000. inhibition, % at 20 µM;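 active = inhibition at 20 µM, scaled per plate between control wells, above about 37%, limit read from the data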;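 note: 0% = DMSO with enzyme and substrate and 100% = substrate only without enzyme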
#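 medium = Bis-Tris buffer pH 6.0, 2.5 mM DTT, 0.005% Tween 20 | test system = STEP (striatal-enriched tyrosine phosphatase) enzyme, cell-free | measure = normalized % inhibition | compound dosing = 20 µM, 1% DMSO | also added = 25 µM OMFP | schedule = reaction 20 min, ambient temperature | measured by = fluorescence read at 480 nm ex / 540 nm em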
# Scp-1 inhibitor – Scp-1 phosphatase inhibitors, primary screen, biochemical, colorimetric, uHTS. inhibition, % at 20 µM. AID 493091, 2011. Recombinant Scp1, phosphopeptide, malachite green phosphate absorbance. hit rate 0.88% among 340,000;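 active = inhibition above about 50% at 20 µM, limit read from the data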;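 note: plate controls were DMSO wells with enzyme for no effect and wells lacking enzyme for full effect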
#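 Assay system: SCP-1 catalytic fragment, aa 76-261 | Buffer or medium: Tris acetate buffer pH 5.5 with MgCl2 and Tween-20 | Compound: One concentration, 20 µM, with 1.0% DMSO | Also added: Phospho 17-mer peptide substrate | Signal: Absorbance at 630 nm | Incubation: 45 min enzyme reaction at room temperature | Measure: % inhibition of SCP-1 phosphate liberation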
# CSN deneddyl inh – inhibitors of CSN-mediated cullin deneddylation, primary screen, biochemical, fluorescence polarization, uHTS | COP9 signalosome complex subunit 5 (Homo sapiens), Q92905 | Purified CSN, SCF-Nedd8-OG deneddylation | inhibition, % at 12.5 µM | hit rate 0.38% among 360,000 | AID 651999, 2013;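 active = pattern-corrected inhibition above about 35%, with an unprinted fluorescence ratio check between 0.5 and 1.5, limit read from the data, passing the limit was not always enough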;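 note: 0% = enzyme with substrate and 100% = substrate without enzyme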
#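 Test system: purified human Csn5 enzyme expressed in HEK293T cells. Amount: 0.24 nM enzyme. Reagent: SCFSkp2-Nedd8OG substrate at 10 nM final. Schedule: 90 min incubation of compound, enzyme and substrate at room temperature. Detection: fluorescence polarization. Read-out: % inhibition of substrate cleavage by Csn5.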
# LMPTP inh – LMPTP phosphatase inhibitors, primary screen, biochemical, fluorescence intensity, uHTS; AID 651560, 2012; inhibition, % at 20 µM; recombinant LMPTP-A, OMFP fluorogenic substrate; hit rate 0.22% among 360,000; Low molecular weight phosphotyrosine protein phosphatase (Homo sapiens), P24666;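 active = compounds that cut the enzyme signal by at least half of the control window in the single-dose screen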;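 note: plate controls were DMSO wells with enzyme plus substrate for no effect and substrate without enzyme for full effect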
#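 Assay system: LMPTP-A, protein tyrosine phosphatase of low molecular weight / Medium: pH 6.0 Bis-Tris buffer with DTT and Triton X-100 / Schedule: 50 min enzyme reaction at room temperature, protected from light / Measured by: endpoint fluorescence intensity from OMFP dephosphorylation / Read-out basis: % inhibition relative to no-enzyme and uninhibited control wells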
# DNMT1 inh – human DNMT1 methyltransferase inhibitors, primary screen, biochemical, molecular beacon, fluorescence, HinP1I cleavage, uHTS | inhibition (reported as % activation of signal), % at 10 µM | hit rate 0.83% among 360,000; in the data active = inhibition above about 50%
# * hit, by the source's call; . = no result given.
SMILES,SUMO1-SIM PPI,STEP inh,Scp-1 inhibitor,CSN deneddyl inh,LMPTP inh,DNMT1 inh
CCCC(=O)N1CCCC(c2cc(C(=O)NCc3cccnc3)no2)C1 (stereo not drawn),-6,-3,.,2,1,-2
COc1cccc(C(=O)NCCCNc2nc3cc(C)cc(C)c3cc2C#N)c1,1,-2,.,2,2,-2
O=C(c1cccs1)c1no[n+]([O-])c1C(=O)c1cccs1,13,33,-9,1,0,64*
COc1ccc(-c2noc(CCCC(=O)N3CCN(c4cc(C)ccc4C)CC3)n2)cc1,42*,7,4,-3,6,-3
O=C(O)CN1C(=O)c2ccc(Oc3ccc4c(c3)C(=O)N(CC(=O)O)C4=O)cc2C1=O,-9,0,21,1,-2,-5
COc1ccc(CC(=O)Nc2nccs2)cc1OC,3,1,-11,-1,-1,-7
Cc1ccc2nc(Nc3nc(C)cc(-c4ccccc4)n3)[nH]c(=O)c2c1,16,1,3,4,1,22
CN(C)c1ccc(C=NN2C(=O)CSC2=S)c(Cl)c1,-11,-7,.,60*,4,-2
O=C(Nc1ccc2oc(-c3cccnc3)nc2c1)c1ccc(Br)o1,38*,4,37,4,-3,-11
C/C(=N\N1CCN(c2ccccc2)CC1)c1ccncc1,-2,-2,-1,-2,-1,1
O=C(NCCCN1CCCC1=O)c1cccc(S(=O)(=O)Nc2ccccc2Cl)c1,2,1,-9,-1,-1,5
N#C/C(=C\c1ccc(OCc2ccccc2)cc1)C(=O)Nc1ccc(C(=O)O)cc1,.,.,85*,.,.,.
COc1cc(/C=C2\CCCc3c2nc2ccccc2c3C(=O)O)cc(Br)c1O,0,3,-8,4,-7,0
O=C(COC(=O)c1ccc(Cl)c(S(=O)(=O)N2CCOCC2)c1)Nc1ccc2[nH]c(=O)[nH]c2c1,84*,-2,3,-2,-1,-2
CC(=O)Nc1cccc(NC(=O)c2cc(-c3cccnc3)nc3ccc(Br)cc23)c1,-10,21,29,-6,1,-11
COc1ccc(NC(=O)C2CCC(CNc3c(N4CCOCC4)c(=O)c3=O)CC2)cc1Cl (stereo not drawn),2,0,-4,-10,-1,2
O=C(NC1CCCC1)c1ccc2nc(-c3ccco3)c(-c3ccco3)nc2c1,36,11,79*,43,56*,113*
C#CCOCCOCCOCCNc1nc(N2CCN(C(=O)CCCCCCCCCCNC(=O)Cn3cc(CCCCCN)nn3)CC2)nc(N2CCN(C(=O)CCCCCCCCCCNC(=O)[C@H]([C@@H](C)CC)n3cc(CCCCN=C(N)N)nn3)CC2)n1,39*,8,40,100*,5,-32
O=C(/C=C/c1ccc([N+](=O)[O-])cc1)N1CCN(S(=O)(=O)c2ccccc2)CC1,-36,4,5,47*,0,2
COC(=O)c1c(Sc2ccccc2)c2ccccc2n1C,3,-2,61*,-1,0,4
Cc1nc2ccc(NC(=S)N3CCOCC3)cc2nc1C,7,1,-1,2,2,-5
NS(=O)(=O)c1ccc(NC(=O)NC2CCCCC2)cc1,4,-4,-7,0,-1,1
Cc1c(NC(=O)/C(C#N)=C/c2ccc(-c3ccc(Cl)c(Cl)c3)o2)c(=O)n(-c2ccccc2)n1C,-7,3,4,3,5,-1
COc1cccc2c1C(=O)c1c(O)c3c(c(O)c1C2=O)C[C@@](O)(C(=O)CO)C[C@@H]3OC1CC(N)C(O)C(C)O1 (stereo partly drawn),92*,-21,-5,-73,9,-202
O=C(/C=C/c1ccco1)NC(=S)Nc1cccc(C(=O)O)c1,2,15,64*,14,0,38
SMILES,SUMO1-SIM PPI,STEP inh,Scp-1 inhibitor,CSN deneddyl inh,LMPTP inh,DNMT1 inh
Cc1noc(C)c1NC(=O)N(C)C[C@H]1Oc2ccc(NC(=O)c3ccncc3)cc2C(=O)N([C@H](C)CO)C[C@@H]1C,3,-4,68*,3,-3,9
Fc1ccccc1-c1nc(NC2CCCC2)c2ccccc2n1,0,-2,-2,3,70*,1
O=C(CSc1nncs1)Nc1ccc2[nH]c(=O)[nH]c2c1,66*,-3,-6,3,1,1
COc1cccc(NC(=O)CCC(=O)NCc2ccco2)c1,-4,1,-3,70*,0,7
Cn1cnc([N+](=O)[O-])c1Sc1ncn[nH]1,-19,-1,-10,1,-1,5
Cc1c(-c2ccc(Cl)cc2)oc(=O)c2c(N)n(-c3ccccc3)nc12,-2,0,-21,1,2,54*
CCOc1ccccc1C(C(=O)NC1CCCC1)N(C(=O)c1csnn1)C1CC1 (stereo not drawn),-4,-1,-6,-4,-1,-1
CCCCn1c(N)c(N(Cc2ccccc2OC)C(=O)C(C)Oc2ccc(Cl)cc2)c(=O)[nH]c1=O (stereo not drawn),-4,0,2,2,-2,0
Cc1[nH]c2ccc(C(=O)OCC(=O)Nc3cccc(S(N)(=O)=O)c3)cc2c1C,60*,1,-5,6,1,-19
O=C(CCC(=O)N/N=C/c1ccco1)N/N=C/c1ccco1,-6,8,-13,3,1,21
COc1ccc(C(=O)NCCc2c[nH]c3ccc(OC)cc23)cc1,6,0,-19,-1,-1,-4
COc1ccc(Cc2c(C(C)(C)C)nc3ccc(Cl)cn23)c(C)c1,-4,2,.,4,4,104*
CCOc1ccc2nc(NC3=NC(c4ccc(OC)cc4)CC(=O)N3)nc(C)c2c1 (stereo not drawn),6,86*,11,13,57*,-8
CN(Cc1ccco1)C(=O)CC[C@H]1O[C@@H](n2ccc(=O)[nH]c2=O)[C@H](O)[C@@H]1O,2,-1,.,-2,-2,-4
Cc1ccc2nc(-c3ccco3)c(CC3CCCCC3)n2c1,0,-1,.,11,0,1
CN(C)c1ccc(/C=N/NC(=O)c2nnn(-c3nonc3N)c2COc2ccc(F)cc2)cc1,7,6,7,5,51*,32
